Source: ChEMBL document CHEMBL3352673, “Novel inhibitors of the high-affinity L-proline transporter as potential therapeutic agents for the treatment of cognitive disorders” (Bioorg Med Chem Lett, 2014)
The source made the active and inactive calls. The calls are words filed in the database; no cut-off is given here.

How the values were obtained:
[1] = Stability in mouse liver homogenates assessed as remaining parent compound level after 30 mins; assay type: ADME, tissue-based; details: liver homogenate, read-out: Stability
Method in brief: (§1)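 Compound incubated 30 min with S9 fraction of mouse liver homogenate; parent compound remaining measured.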

[2] = biological target: T1, Sodium-dependent proline transporter (Homo sapiens, UniProt Q99884); experiment: Inhibition of human high-affinity L-proline transporter expressed in COS1 cells by [3H]proline uptake assay; assay type: cell-based, COS-1
T1 sequence (Q99884 whole entry): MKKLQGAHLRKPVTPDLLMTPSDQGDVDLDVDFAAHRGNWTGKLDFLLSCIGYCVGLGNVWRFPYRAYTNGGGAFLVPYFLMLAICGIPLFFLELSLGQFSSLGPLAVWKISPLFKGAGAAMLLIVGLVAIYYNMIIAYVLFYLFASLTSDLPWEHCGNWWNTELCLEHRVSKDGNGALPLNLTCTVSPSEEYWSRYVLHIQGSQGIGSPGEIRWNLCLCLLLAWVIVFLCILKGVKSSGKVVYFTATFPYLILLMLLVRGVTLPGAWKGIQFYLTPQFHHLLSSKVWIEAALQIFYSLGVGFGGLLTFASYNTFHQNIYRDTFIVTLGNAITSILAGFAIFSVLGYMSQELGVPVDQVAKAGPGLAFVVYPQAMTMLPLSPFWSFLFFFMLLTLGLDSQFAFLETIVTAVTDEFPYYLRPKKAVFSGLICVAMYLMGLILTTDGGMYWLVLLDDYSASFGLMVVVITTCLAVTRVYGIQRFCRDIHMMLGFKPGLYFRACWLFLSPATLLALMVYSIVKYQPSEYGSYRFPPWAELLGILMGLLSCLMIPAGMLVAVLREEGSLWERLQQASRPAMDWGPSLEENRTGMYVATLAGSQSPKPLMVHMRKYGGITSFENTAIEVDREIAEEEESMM

[3] = Protein binding in plasma (unknown origin) by equilibrium dialysis assay; assay type: ADME, cell-free; details: read-out: PPB (converted)
Method in brief: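 Plasma protein binding measured by equilibrium dialysis.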

hERG (KCNH2) = hERG (KCNH2) (Homo sapiens, UniProt Q12809); experiment: Inhibition of human ERG at 10 uM
Chain of hERG (KCNH2) (Q12809 whole entry): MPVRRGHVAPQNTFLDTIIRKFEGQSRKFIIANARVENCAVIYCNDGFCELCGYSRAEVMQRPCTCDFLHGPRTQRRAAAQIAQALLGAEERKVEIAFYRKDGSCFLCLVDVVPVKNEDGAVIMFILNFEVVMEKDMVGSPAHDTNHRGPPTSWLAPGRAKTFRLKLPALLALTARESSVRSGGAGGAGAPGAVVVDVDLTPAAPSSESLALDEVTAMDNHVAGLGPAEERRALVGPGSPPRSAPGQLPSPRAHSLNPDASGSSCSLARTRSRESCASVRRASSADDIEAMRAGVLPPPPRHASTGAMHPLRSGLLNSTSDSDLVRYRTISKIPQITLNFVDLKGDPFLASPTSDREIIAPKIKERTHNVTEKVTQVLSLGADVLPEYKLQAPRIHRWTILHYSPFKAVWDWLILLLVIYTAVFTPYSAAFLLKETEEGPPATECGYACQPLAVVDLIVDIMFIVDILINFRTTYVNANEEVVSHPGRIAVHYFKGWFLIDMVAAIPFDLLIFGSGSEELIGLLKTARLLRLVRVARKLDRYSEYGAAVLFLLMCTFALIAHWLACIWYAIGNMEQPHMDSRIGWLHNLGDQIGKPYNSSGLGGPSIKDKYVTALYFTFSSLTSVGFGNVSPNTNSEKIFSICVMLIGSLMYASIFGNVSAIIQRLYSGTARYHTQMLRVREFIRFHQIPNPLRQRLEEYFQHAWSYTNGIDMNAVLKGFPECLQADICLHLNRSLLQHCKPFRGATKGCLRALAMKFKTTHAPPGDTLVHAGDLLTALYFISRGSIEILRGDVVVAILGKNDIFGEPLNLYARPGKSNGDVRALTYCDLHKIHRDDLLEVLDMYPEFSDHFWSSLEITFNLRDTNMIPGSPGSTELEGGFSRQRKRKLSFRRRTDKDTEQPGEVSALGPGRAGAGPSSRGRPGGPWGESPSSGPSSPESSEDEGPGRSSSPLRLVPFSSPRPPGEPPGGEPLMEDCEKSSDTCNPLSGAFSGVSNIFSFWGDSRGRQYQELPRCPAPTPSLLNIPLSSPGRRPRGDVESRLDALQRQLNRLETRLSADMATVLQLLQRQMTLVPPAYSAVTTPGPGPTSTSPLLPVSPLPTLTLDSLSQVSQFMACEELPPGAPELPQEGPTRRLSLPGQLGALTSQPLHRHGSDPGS

Mus musculus [4] = experiment: Toxicity in mouse assessed as induction of lethargy at 1 mg/kg, iv; assay type: organism-based; design: dose 1 mg/kg, route intravenous; details: in vivo
Method in brief: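 Mice dosed IV at 1 mpk and observed for lethargy.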

[5] = Stability in mouse liver S9 fraction assessed as remaining parent compound level after 30 mins; assay type: ADME, subcellular; details: read-out: Stability; method in brief: as §1
[6] = biological target: T2, Sodium-dependent dopamine transporter (Homo sapiens, UniProt Q01959); experiment: Inhibition of DAT (unknown origin)
T2 sequence (Q01959 whole entry): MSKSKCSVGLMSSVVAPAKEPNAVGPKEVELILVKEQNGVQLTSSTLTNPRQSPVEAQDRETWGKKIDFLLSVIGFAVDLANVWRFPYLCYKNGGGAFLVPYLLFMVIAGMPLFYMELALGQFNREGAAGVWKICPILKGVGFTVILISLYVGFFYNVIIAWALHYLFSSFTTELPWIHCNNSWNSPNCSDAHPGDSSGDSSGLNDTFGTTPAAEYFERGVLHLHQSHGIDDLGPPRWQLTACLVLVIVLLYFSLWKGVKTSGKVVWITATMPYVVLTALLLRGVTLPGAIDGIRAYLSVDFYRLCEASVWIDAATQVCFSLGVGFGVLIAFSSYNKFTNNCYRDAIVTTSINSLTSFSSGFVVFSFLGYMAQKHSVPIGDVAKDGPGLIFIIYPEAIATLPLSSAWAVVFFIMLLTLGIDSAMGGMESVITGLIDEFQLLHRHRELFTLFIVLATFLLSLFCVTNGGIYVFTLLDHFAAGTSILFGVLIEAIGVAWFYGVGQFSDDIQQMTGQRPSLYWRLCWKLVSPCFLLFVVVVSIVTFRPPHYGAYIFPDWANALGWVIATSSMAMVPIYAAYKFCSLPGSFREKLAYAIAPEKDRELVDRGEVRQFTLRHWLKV

[7] = Inhibition of GlyT (unknown origin); design: species or system Homo sapiens
[8] = Cmax in albino C57BL/6 mouse at 100 mg/kg, po; assay type: ADME, organism-based; design: dose 100 mg/kg, route oral; details: in vivo
Method in brief: (§2)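 Single oral administration at 100 mpk to C57BL/6 albino mice; plasma exposure parameters (Tmax, Cmax, AUC) derived.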

[9] = Tmax in albino C57BL/6 mouse at 100 mg/kg, po; assay type: ADME, organism-based; design: dose 100 mg/kg, route oral; details: in vivo; method in brief: as §2
Mus musculus [10] = experiment: Toxicity in albino C57BL/6 mouse assessed as effect on open field trial parameters at 100 mg/kg, po; assay type: organism-based; design: dose 100 mg/kg, route oral; details: in vivo
[11] = Drug level in albino C57BL/6 mouse brain at 100 mg/kg, po after 6 hrs; assay type: ADME, organism-based; design: dose 100 mg/kg, route oral; details: read-out: Drug uptake
[12] = AUC (0 to infinity) in albino C57BL/6 mouse at 100 mg/kg, po; assay type: ADME, organism-based; design: time infinity, dose 100 mg/kg, route oral; details: plasma; method in brief: as §2
Mus musculus [13] = experiment: Induction of cognitive improvement in albino C57BL/6 mouse trace conditioning model assessed as improvement in response to conditioned stimulus at 100 mg/kg, po; assay type: functional, organism-based; design: dose 100 mg/kg
Method in brief: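 C57 mice (n = 13) given 100 mpk PO alongside a vehicle control group; fear conditioning with context freezing portion scored as response to conditioned stimulus; statistical comparison with vehicle by P value.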

[14] = biological target: T2, Sodium-dependent dopamine transporter; experiment: Inhibition of DAT (unknown origin) at 10 uM
Mus musculus [15] = experiment: Toxicity in albino C57BL/6 mouse at 100 mg/kg, po; assay type: organism-based; design: dose 100 mg/kg, route oral; details: in vivo
[16] = Ratio of drug level in brain to plasma in albino C57BL/6 mouse at 100 mg/kg, po after 6 hrs; assay type: ADME, organism-based; design: dose 100 mg/kg, route oral; details: read-out: BPR

SMILES | IC50 [2] | other results
O=C(c1ccc(-c2cccc(Cl)c2)cc1)N1C2CCC1CN(c1ncccn1)C2 | 18 nM | inhibition at 10 µM (hERG (KCNH2)): 59%; Activity (Mus musculus [4]): Toxic; remaining at 0.5 h [5]: 70%; IC50 [6]: 6100 nM; IC50 [7]: > 10000 nM
CC1CN(c2ncccn2)CC(C)N1C(=O)c1ccc(-c2cccc(Cl)c2)cc1 (stereo not given) | 24 nM | 
O=C(c1ccc(-c2ccccc2)cc1)N1CCN(c2ccccc2)CC1 | 1480 nM | 
Cc1ccnc(N2CCN(C(=O)c3ccc(-c4ccccc4)cc3)CC2)n1 | 270 nM | 
O=C(c1ccc(-c2ccccc2)cc1)N1CCN(c2ccccn2)CC1 | 160 nM | remaining at 0.5 h [5]: 53%
C[C@@H]1CN(c2ncccn2)CCN1C(=O)c1ccc(-c2ccc(Cl)cc2)cc1 | 57 nM | 
Cc1ccc(-c2ccc(C(=O)N3CCN(c4ncccn4)CC3)cc2)s1 | 61 nM | 
Cc1ccc(-c2ccc(C(=O)N3CCN(c4ncccn4)CC3)cc2)cc1 | 34 nM | 
CC(C)(C)C1CN(c2ncccn2)CCN1C(=O)c1ccc(-c2cccc(Cl)c2)cc1 (stereo not given) | 700 nM | 
O=C(c1ccc(-c2cccc(Cl)c2)cc1)N1CCN(c2ncccn2)CC1 | 36 nM | remaining at 0.5 h [5]: 90%; IC50 [6]: 3400 nM; IC50 [7]: > 10000 nM; fraction unbound [3]: 0.008
O=C(c1ccc(Oc2ccccc2)cc1)N1CCN(c2ncccn2)CC1 | 1950 nM | 
O=C(c1ccc(-c2cccc(Cl)c2)cc1)N1CC2CN(c3ncccn3)CC2C1 (stereo not given) | 36 nM | 
O=C(c1ccc(-c2ccccc2)cc1)N1CCN(c2cccnn2)CC1 | 5000 nM | 
O=C(O)C1CN(c2ncccn2)CCN1C(=O)c1ccc(-c2cccc(Cl)c2)cc1 (stereo not given) | 128 nM | 
O=C(c1ccc(C2CCCCC2)cc1)N1CCN(c2ncccn2)CC1 | 7010 nM | 
O=C(c1cccc(-c2ccccc2)c1)N1CCN(c2ncccn2)CC1 | 1880 nM | 
N#Cc1ccc(-c2ccc(C(=O)N3CCN(c4ncccn4)CC3)cc2)cc1 | 190 nM | 
O=C(c1ccc(-c2ccccc2)cc1)N1CCN(c2ncccn2)CC1 | 280 nM | 
N#Cc1cccc(-c2ccc(C(=O)N3CCN(c4ncccn4)CC3)cc2)c1 | 190 nM | 

More lines, in order of falling IC50 [2], values ahead:

IC50 [2] | SMILES | other results
6010 nM | O=C(c1ccccc1-c1ccccc1)N1CCN(c2ncccn2)CC1 | 
2180 nM | O=C(c1ccc(-c2ccccc2)cc1)N1CCN(c2nccc(C(F)(F)F)n2)CC1 | 
1340 nM | O=C(c1ccc(-c2cccc(Cl)c2)cc1)N1CC2CC1CN2c1ncccn1 (stereo not given) | 
1300 nM | O=C(c1ccc(-c2ccccc2)cc1)N1CCN(c2cnccn2)CC1 | 
1260 nM | O=C(c1ccc(-c2ccccc2C(F)(F)F)cc1)N1CCN(c2ncccn2)CC1 | 
870 nM | O=C(c1ccc(NCc2ccccc2)cc1)N1CCN(c2ncccn2)CC1 | remaining at 0.5 h [1]: 63%; fraction unbound [3]: 0.05
653 nM | Cc1ccccc1-c1ccc(C(=O)N2CCN(c3ncccn3)CC2)cc1 | 
477 nM | CC1CN(C(=O)c2ccc(-c3ccccc3)cc2)CCN1c1ncccn1 (stereo not given) | 
270 nM | O=C(c1ccc(OCc2ccccc2)cc1)N1CCN(c2ncccn2)CC1 | remaining at 0.5 h [1]: 45%
230 nM | COc1ccc(-c2ccc(C(=O)N3CCN(c4ncccn4)CC3)cc2)cc1 | 
150 nM | O=C(c1ccc(-c2ccc(Cl)s2)cc1)N1CCN(c2ncccn2)CC1 | 
146 nM | O=C(c1ccc(-c2ccccc2)cc1)N1CCN(c2nccs2)CC1 | 
89 nM | O=C(c1ccc(-c2cccc(Cl)c2)cc1)N1CCCN(c2ncccn2)CC1 | 
77 nM | CCc1ccc(-c2ccc(C(=O)N3CCN(c4ncccn4)CC3)cc2)cc1 | 
76 nM | O=C(c1ccc(-c2cccc(Cl)c2)cc1)N1CCN(c2ncccn2)CC1CO (stereo not given) | 
73 nM | O=C(c1ccc(-c2cccc(OC(F)(F)F)c2)cc1)N1CCN(c2ncccn2)CC1 | 
71 nM | O=C(c1ccc(-c2cccc(C(F)(F)F)c2)cc1)N1CCN(c2ncccn2)CC1 | 
53 nM | CC1(C)CN(c2ncccn2)CCN1C(=O)c1ccc(-c2cccc(Cl)c2)cc1 | 
52 nM | O=C(c1ccc(-c2ccc(Cl)cc2)cc1)N1CCN(c2ncccn2)CC1 | fraction unbound [3]: 0.022
34 nM | Cc1csc(-c2ccc(C(=O)N3CCN(c4ncccn4)CC3)cc2)c1 | 
27 nM | O=C(c1ccc(-c2cccc(Cl)c2)cc1)N1CC2CCC(C1)N2c1ncccn1 | Cmax [8]: 4500 ng/mL; remaining at 0.5 h [5]: 75%; Tmax [9]: 22.8 min; Activity (Mus musculus [10]): Non-toxic; concentration at 6 h [11]: 2260 ng/mL; AUC(0-inf) [12]: 24000 ng·h/mL; Activity (Mus musculus [13]): inactive; inhibition [14]: inactive; Activity (Mus musculus [15]): Non-toxic; Kp at 6 h [16]: 1.7
21 nM | C[C@H]1CN(c2ncccn2)CCN1C(=O)c1ccc(-c2ccc(Cl)cc2)cc1 | 
